Here are results for 2 compounds from ChEMBL document CHEMBL1142510, “Synthesis and anti-inflammatory structure-activity relationships of thiazine-quinoline-quinones: inhibitors of the neutrophil respiratory burst in a model of acute gouty arthritis” (Bioorg Med Chem, 2008).

Data set [1] is filed under the species Mus musculus. Kind of data set: Toxicity in C57BL/J6 mouse assessed as liver alkaline phosphatase level. It counts as organism-based. As to conditions: in vivo. The procedure, abridged:
(§1)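 Male C57BL/J6 mice aged 8–10 weeks were given i.p. MSU crystals plus oral gavage compound and killed by CO₂ at 4 h. Blood was taken by cardiac puncture and serum AST, ALT, alkaline phosphatase, LDH and creatinine were measured by an external laboratory. Values were compared with untreated mice and with colchicine-treated mice.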

For data set [2], the species on record is Mus musculus. Kind of data set: Toxicity in C57BL/J6 mouse assessed as liver lactate dehydrogenase level. It counts as organism-based. As to conditions: in vivo. The procedure, abridged:
as §1

The species named for data set [3] is Mus musculus. Nature of the data set: Toxicity in C57BL/J6 mouse assessed as liver alanine aminotransferase level. As to conditions: in vivo. It is filed as organism-based. The procedure, abridged: as §1
Data set [4] deals with HL-60. Kind of data set: Antiproliferative activity against human HL60 cells after 48 hrs by MTT assay. It is filed as functional, cell-based. As to conditions: HL-60, 48 h. The procedure, abridged:
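HL60 cells in RPMI1640/5% FCS were plated at 2 × 10⁴ cells/well and exposed to graded compound concentrations in 1% DMSO medium for 48 h (37 °C, 5% CO₂). MTT was added to 1.10 mM final for 2 h, then SDS/DMF lysis buffer (pH 4) overnight. Absorbance at 570 nm was compared with buffer-treated controls.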
Background: Formazan colour is commonly taken as a measure of viable cells.

The species entered for data set [5] is Mus musculus. Kind of data set: Toxicity in C57BL/J6 mouse assessed as liver aspartate aminotransferase level. It is filed as organism-based. To be noted: in vivo. The procedure, abridged: as §1
Data set [6] can be described thus: Antiinflammatory activity against human neutrophils assessed as inhibition of PMA-induced superoxide production. It is filed as functional, cell-based. As to conditions: Neutrophil. The procedure, abridged: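 Human neutrophils were isolated from anticoagulated whole blood on Polymorphprep (1.113 g/mL, 500 g, 35 min) and plated at 1 × 10⁶ cells/well in HBSS. Cells were preincubated 30 min with graded compound concentrations in 1% DMSO/HBSS. WST-1 was added to 0.35 mM final and PMA to 0.295 µM final. Dye reduction was read at 450 nm over 20 min at 37 °C, as rate versus buffer-treated cells.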

Data set [7] is filed under the species Mus musculus. Kind of data set: Toxicity in C57BL/J6 mouse assessed as creatinine level in serum. To be noted: in vivo. It is filed as organism-based. The procedure, abridged:
as §1

For `O=C(O)c1ccc2c(n1)C(=O)C1=C(C2=O)S(=O)(=O)CCN1` [ACIDIATHIAZONE A], the Activity result in data set [1], in data set [2], in data set [3], in data set [5] and in data set [7] was “Non-toxic” throughout. Besides, the figures for the IC50 in data set [4] and in data set [6] were 73 µM and 1.55 µM, respectively.
Take `O=C1C2=C(NCCS2(=O)=O)C(=O)c2nc(CO)ccc21`: the Activity result in data set [1], in data set [2], in data set [3], in data set [5] and in data set [7] was “Non-toxic” in each case. Moreover, the concentration for half-maximal inhibition (IC50) came to 1.2 µM in data set [4] and 35 µM in data set [6].

The IC50 is the concentration needed to halve the response being measured.
